Data from ChEMBL document CHEMBL4043160, “Facile alkylation of 4-nitrobenzotriazole and its platelet aggregation inhibitory activity” (Bioorg Med Chem, 2017).
Active and inactive are the calls of the source. The calls are words filed in the database; no cut-off is given here.

The compounds below were run against P2Y purinoceptor 12 (Homo sapiens) (UniProt Q9H244) (assay: Agonist activity at P2Y12 in human platelets assessed as effect on VASP phosphorylation at 200 uM by CY-QUANT VASP/P2Y12 ELISA method).
Sequence of P2Y purinoceptor 12 (Homo sapiens) (Q9H244 whole entry): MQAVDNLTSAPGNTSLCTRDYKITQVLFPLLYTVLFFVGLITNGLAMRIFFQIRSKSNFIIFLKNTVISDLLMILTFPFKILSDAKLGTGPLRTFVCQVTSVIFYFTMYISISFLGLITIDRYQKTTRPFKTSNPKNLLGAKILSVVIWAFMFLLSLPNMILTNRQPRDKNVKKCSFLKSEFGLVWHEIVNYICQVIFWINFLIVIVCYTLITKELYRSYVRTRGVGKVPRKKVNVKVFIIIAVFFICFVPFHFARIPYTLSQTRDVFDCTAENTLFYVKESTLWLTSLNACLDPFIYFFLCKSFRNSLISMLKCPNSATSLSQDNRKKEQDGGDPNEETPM
How it was run: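 VASP phosphorylation read by CY-QUANT VASP/P2Y12 ELISA kit, run per manufacturer's instructions. Platelets were exposed to PGE1, and PGE1-induced phosphorylation was set as 100%. ADP served as the P2Y12 agonist reference. Compounds were tested at 200 µM together with ADP. Per se effect at 200 µM was checked with PGE1 alone, without ADP.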
With `CCCCn1nnc2c([N+](=O)[O-])cccc21` the Activity was “inactive”.
`CCCCCCCn1nnc2c([N+](=O)[O-])cccc21` was tested, and the Activity was “inactive”.
For `CCCCCCCn1nc2cccc([N+](=O)[O-])c2n1`, the Activity was “inactive”.
With `Cn1nc2cccc([N+](=O)[O-])c2n1` the Activity was “inactive”.
For `O=[N+]([O-])c1cccc2c1nnn2Cc1ccccc1`, the Activity was “inactive”.
`CCCCCCCCn1nc2cccc([N+](=O)[O-])c2n1` was tested, and the Activity was “inactive”.
`CCCCCn1nc2cccc([N+](=O)[O-])c2n1` was tested, and the Activity was “inactive”.
`CCCCn1nc2cccc([N+](=O)[O-])c2n1` was tested, and the Activity was “inactive”.
With `Cn1nnc2c([N+](=O)[O-])cccc21` the Activity was “inactive”.
In the case of `O=[N+]([O-])c1cccc2nn(Cc3ccccc3)nc12`, the Activity is reported as “inactive”.
In the case of `CCCn1nnc2c([N+](=O)[O-])cccc21`, the Activity is reported as “inactive”.
For `Cn1nnc2cccc([N+](=O)[O-])c21`, the Activity was “inactive”.
In the case of `CCn1nnc2c([N+](=O)[O-])cccc21`, the Activity is reported as “inactive”.
With `CCCn1nc2cccc([N+](=O)[O-])c2n1` the Activity was “inactive”.
`O=C(c1ccccc1)n1nnc2c([N+](=O)[O-])cccc21` was tested, and the Activity was “inactive”.
For `CCn1nc2cccc([N+](=O)[O-])c2n1`, the Activity was “inactive”.
For `CCCCCCCCn1nnc2c([N+](=O)[O-])cccc21`, the Activity was “inactive”.
For `CCCCCCn1nnc2c([N+](=O)[O-])cccc21`, the Activity was “inactive”.
With `CCCCCn1nnc2c([N+](=O)[O-])cccc21` the Activity was “inactive”.
In the case of `Cc1ccc(S(=O)(=O)n2nnc3c([N+](=O)[O-])cccc32)cc1`, the Activity is reported as “inactive”.
With `CCCCCCn1nc2cccc([N+](=O)[O-])c2n1` the Activity was “inactive”.
In the case of `O=[N+]([O-])c1cccc2c1nnn2CCCCl`, the Activity is reported as “inactive”.
For `O=[N+]([O-])c1cccc2nn(CCCCl)nc12`, the Activity was “inactive”.
